Structures can show the parent of a compound that is named as a salt. Values belong to the molecule of their own block, whether it stands above or below them.
Tests used:
C. parvum [1] = experiment: C. parvum growth assay in HCT-8 cells; type: cell-based, Cryptosporidium parvum; settings: for EC50: HCT-8, 24 h; for Cp infection, treatment started 4 hpi: 4 – 24 hpi; for Cp growth, treatment 0 – 4 hpi only: first four hours of infection only
C. parvum [2] = experiment: Initial screen of gut metabolites on C. parvum growth in HCT-8 cells; type: cell-based, Cryptosporidium parvum; settings: 24 hpi, metabolite at 1 mM (0.1 mM for bile acids/salts)
How it was run: (§1)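 Confluent HCT-8 cells (1.5 × 10^5/well, grown ~24 h) were infected with 5 × 10^5 bleached oocysts together with a single metabolite diluted in culture medium (1 mM or 0.1 mM) for 24 h. Parasite and host cell numbers are given as ratios to PBS control wells on the same plate. Each metabolite was run in triplicate across six separate experiments.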

AhR = settings: cited from earlier work
C. parvum [3] = experiment: Antibody and EdU labeling of C. parvum life cycle stages in HCT-8 cells; type: cell-based, Cryptosporidium parvum; settings: EC90 concentrations; for life cycle stage progression: first 24 hpi, EdU pulses
C. parvum [4] = experiment: Metabolite treatment of C. parvum-infected GKO mice; type: in vivo, mouse
C. parvum [5] = experiment: Air-liquid interface; type: cell-based, Cryptosporidium parvum; settings: for time after washout to significant recovery in Cp growth: treated 48 h at EC50 concentration; for EC50 / EC90: Cryptosporidium parvum; for EC50: read-out: EC50 for Cp in ALI cultures; for EC90: read-out: EC90 for Cp in ALI cultures
How it was run: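 ALI transwells were coated with 10% Matrigel and seeded with irradiated mouse 3T3 fibroblasts (8 × 10^4/transwell). Top medium was removed after 7 days, and 5 × 10^4 oocysts were added on top 3 days later. After ~4 h the tops were washed twice with DPBS and day-0 wells scraped. Test compound at three levels or 1% DMSO went in the bottom medium for ~48 h, then transwells moved to normal medium. Parasite genome eq. by DNA extraction, normalized to DMSO at each time point; six replicates (3 technical × 2 experiments).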

HCT-8 cells [6] = experiment: Host nuclei in growth assay with mitochondrial inhibitors; type: cell-based, human; settings: for host cell toxicity at Cp-inhibitory levels: HCT-8, 24 h, at EC50 levels
How it was run: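 Confluent HCT-8 cells (1.5 × 10^5/well) were infected with 1 × 10^5 bleached oocysts and exposed ~24 h to test compounds, serially diluted 1:2 from 40 μM (final, 1% DMSO). Cells were fixed in 4% formaldehyde, permeabilized/blocked in 0.1% Triton-X/1% BSA, Hoechst-stained and counted, with values relative to the 1% DMSO control mean. Four replicates (2 technical × 2 experiments).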

Cp mitosome = experiment: Mitotracker CMXRos staining of C. parvum mitosome; type: cell-based, Cryptosporidium parvum; settings: 2 x EC90 indole 1.76 mM, 7CNI 1 mM, CCCP 10 μM; 2 h or 24 h
How it was run: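 HCT-8 cells on coverslips were infected with 5 × 10^5 oocysts, washed twice with DPBS, and exposed in 1% DMSO medium either 22–24 hpi (2 h) or continuously to 24 hpi. MitoTracker Red CMXRos (50 nM final) was added 45 min before fixation at 24 hpi. Staining used 1E12 with Alexa Fluor 488 secondary plus Hoechst. Four replicates (2 technical × 2 experiments).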

[7] = tested on: AhR target genes AhRR and CYP1A1; settings: HCT-8 AhR KO 1 and KO 2, VAF347 500 nM, 24 h
C. parvum [8] = settings: dietary supplementation, malnourished neonatal mice; cited from earlier work
HCT-8 cells [9] = experiment: Host cell numbers in the initial metabolite screen; type: cell-based, human; settings: metabolite at 1 mM, 24 h
How it was run: as §1

HCT-8 cells [10] = experiment: Seahorse metabolic assays; type: cell-based, human; settings: 18 h
C. parvum [11] = experiment: C. parvum growth assay in HCT-8 AhR KO cell lines; type: cell-based, Cryptosporidium parvum; settings: HCT-8 AhR KO cells, 24 h, indole 1 mM, 4HI 1 mM
C. parvum [12] = settings: neonatal mice, only when gut microflora present; cited from earlier work
[13] = Cryptosporidium parvum, read-out: Cp EC50
[14] = Cryptosporidium parvum, HCT-8, read-out: EC90 for Cp, HCT-8 cells
[15] = indole 0.5-2 mM, 7CNI 0.25-1 mM

EC50 (C. parvum [1]; [13]): 1260 µM
Molecule: Oc1cccc2[nH]ccc12 [4-hydroxyindole]
effect on Cp growth (Cp numbers relative to PBS control) (C. parvum [2]): significantly inhibited

Molecule: Cc1cccc2[nH]ccc12 [4-methylindole]
AhR signaling in vitro (AhR): activate AhR signaling

Molecule: O=C(O)Cc1c[nH]c2ccc(O)cc12 [5-hydroxyindole-3-acetic acid]
effect on Cp growth (Cp numbers relative to PBS control) (C. parvum [2]): no effect

Molecule: Cc1ccc2cc[nH]c2c1 [6-methylindole]
AhR signaling in vitro (AhR): activate AhR signaling

Molecule: N#Cc1cccc2cc[nH]c12 [7-cyanoindole]
life cycle stage progression (C. parvum [3]): delayed progression through sequential life cycle stages
survival rate (C. parvum [4]; 50 mg/kg BID 7 days): did not significantly increase survival rate
mean Cp oocysts per mg feces by 9 dpi (C. parvum [4]; 50 mg/kg BID 7 days, after end of treatment): rebounded
body weight vs vehicle- or indole-treated mice (C. parvum [4]; 50 mg/kg BID, 5 and 7 dpi): weighed significantly more
time after washout to significant recovery in Cp growth (C. parvum [5]; ALI): 4 days
EC50 (C. parvum [5]): 379 µM
EC90 (C. parvum [5]): 688 µM
EC90 (C. parvum [1]; [14]): 500 µM
Cp infection, treatment started 4 hpi (C. parvum [1]; EC90 concentrations): significantly inhibited Cp infection
Cp growth, treatment 0 – 4 hpi only (C. parvum [1]; EC90 concentrations): neither indole nor 7CNI inhibited Cp growth

Molecule: COc1cccc2cc[nH]c12 [7-methoxyindole]
AhR signaling in vitro (AhR): activate AhR signaling

Molecule: N#CC(C#N)=NNc1cccc(Cl)c1 [CCCP, carbonyl cyanide m-chlorophenyl hydrazone]
host toxicity at high concentration (HCT-8 cells [6]; HCT-8, 40 μM and 20 μM): observed host toxicity
host cell toxicity at Cp-inhibitory levels (HCT-8 cells [6]): not due to host cell toxicity
Mitotracker staining of Cp mitosomes (Cp mitosome): decreases Mitotracker staining

Molecule: FC(F)(F)c1ccc(Nc2nccc(-c3cccc(Cl)c3)n2)cc1 [VAF347]
CYP1A1 gene expression in AhR KO lines [7]: lost the ability to upregulate CYP1A1 gene expression

Molecule: N=C(N)NCCC[C@H](N)C(=O)O [arginine]
severity of C. parvum infection (C. parvum [8]): decrease severity of C. parvum infection

Molecule: C[C@H](CCC(=O)O)[C@H]1CC[C@H]2[C@@H]3CC[C@@H]4C[C@H](O)CC[C@]4(C)[C@H]3C[C@H](O)[C@]12C [deoxycholate, sodium deoxycholate]
effect on Cp growth (Cp numbers relative to PBS control) (C. parvum [2]): significantly inhibited

Molecule: C[C@H](CCC(=O)O)[C@H]1CC[C@H]2[C@@H]3CC[C@@H]4C[C@H](O)CC[C@]4(C)[C@H]3C[C@H](O)[C@]12C [deoxycholic acid]
host toxicity in screen (HCT-8 cells [9]): significant host toxicity

Molecule: c1ccc2[nH]ccc2c1 [indole]
morphology of mature merozoites (1E12 labeling) (C. parvum [3]; 22 h): did not observe any obvious morphological defects
time until which total number of Cp did not significantly differ from DMSO (C. parvum [3]; HCT-8, start of second round of merogony): ~ 16 hpi
life cycle stage progression (C. parvum [3]): delayed progression through sequential life cycle stages
median survival time (C. parvum [4]; 50 mg/kg BID 7 days, vehicle 11 dpi): 17 dpi
Cp oocysts shed in feces (C. parvum [4]; 50 mg/kg oral gavage twice daily 7 days, by 5 dpi): no effect
Cp growth recovery after washout, 2 x EC90 (C. parvum [5]; ALI, treated 48 h at 2 x EC90 concentration): no recovery
time after washout to significant recovery in Cp growth (C. parvum [5]; ALI): 2 days
Cp growth recovery after washout, EC90 (C. parvum [5]; ALI, treated 48 h at EC90 concentration): Some growth recovery (though not significant)
EC50 (C. parvum [5]): 577 µM
EC90 (C. parvum [5]): 1890 µM
EC50 (C. parvum [1]; [13]): 411 µM
EC90 (C. parvum [1]; [14]): 880 µM
Cp infection, treatment started 4 hpi (C. parvum [1]; EC90 concentrations): significantly inhibited Cp infection
Cp growth, treatment 0 – 4 hpi only (C. parvum [1]; EC90 concentrations): neither indole nor 7CNI inhibited Cp growth
Cp infection after pre-treatment of host cells (C. parvum [1]; EC90 concentrations, host cells pre-treated 20 h before infection): did not affect subsequent Cp infection
EC90 (C. parvum [1]; read-out: EC90 for Cp, HCT-8 cells): 877 µM
basal and stressed respiratory rate in HCT-8 WT and AhR KO cells (HCT-8 cells [10]; indole 0.5, 1, 2 mM, stressed = after FCCP and oligomycin): significantly impaired in a dose-dependent manner
basal and maximal levels of mitochondrial respiration (OCR) (HCT-8 cells [10]; indole 0.5, 1, 2 mM, 7CNI 0.25, 0.5, 1 mM, dose-dependent): significantly reduced
ATP production rate by glycolysis (HCT-8 cells [10]; [15]): remained similar
ATP production rate by the mitochondria (HCT-8 cells [10]; [15]): significant reduction
spare respiratory capacity (HCT-8 cells [10]; [15]): diminished
total ATP production rate (HCT-8 cells [10]; [15]): lower total ATP production rate
Cp sensitivity in AhR KO cells (C. parvum [11]): remained sensitive
Mitotracker staining of Cp mitosomes (Cp mitosome): significantly decreased Mitotracker staining

Molecule: C[C@H](CCC(=O)O)[C@H]1CC[C@H]2[C@@H]3CC[C@@H]4C[C@H](O)CC[C@]4(C)[C@H]3CC[C@]12C [lithocholic acid]
host toxicity in screen (HCT-8 cells [9]): significant host toxicity
effect on Cp growth (Cp numbers relative to PBS control) (C. parvum [2]): significantly inhibited

Molecule: CC[C@H]1/C=C/C=C/C[C@@H](C)[C@H](O)[C@@](C)(O)C(=O)[C@@H](C)[C@H](O)[C@@H](C)C(=O)[C@@H](C)[C@H](O)[C@@H](C)/C=C/C(=O)O[C@@H]2[C@H](C)[C@H](CC1)O[C@]1(CC[C@H](C)[C@H](C[C@@H](C)O)O1)[C@H]2C [oligomycin, reference compound]
EC50 (C. parvum [1]; Cryptosporidium parvum, read-out: Cp EC50, OxPhos inhibitors): 20.6 µM
host cell toxicity at Cp-inhibitory levels (HCT-8 cells [6]): not due to host cell toxicity

Molecule: CCCCC[C@H](O)/C=C/[C@H]1[C@H](O)CC(=O)[C@@H]1C/C=C\CCCC(=O)O [prostaglandin E2]
host toxicity in screen (HCT-8 cells [9]): significant host toxicity

EC50 (C. parvum [1]; [13]): 213 µM
Fold selectivity (host EC50 divided by Cp EC50) (C. parvum [1]; HCT-8 cells): 44.6 fold
Molecule: Cc1ncc(CO)c(C=O)c1O [pyridoxal hydrochloride]
effect on Cp growth (Cp numbers relative to PBS control) (C. parvum [2]): significantly inhibited

Molecule: fumaric
effect on Cp growth (Cp numbers relative to PBS control) (C. parvum [2]): impair growth

Molecule: poly(I:C)
C. parvum load (C. parvum [12]): reduced C. parvum load

Molecule: propionic
effect on Cp growth (Cp numbers relative to PBS control) (C. parvum [2]): impair growth
